Measurements: the RNAGym collection of RNA variant scans (doi:10.1126/science.aae0568)
This sample holds only a part of the variants without activity.

B1: tRNA (parent)
chain: GUUCCGUUGGCGUAAUGGUAACGCGUCUCCCUCCUAAGGAGAAGACUGCGGGUUCGAGUCCCGUACGGAACG

Variants of: B1
Experiment: yeast fitness relative to wild type (ratio to wild type); higher = fitter; tRNA-Arg(CCU), competitive growth, 37 C, YPD
Summary of the method: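 For this measurement, the tRNA-Arg(CCU) gene was varied by chemical synthesis at a 3% per-site mutation rate across 69 sites, and each variant was placed at the native genomic locus in Saccharomyces cerevisiae. The pooled strains went through a 24-hour competition in YPD at 37°C in six parallel replicates, with amplicons from start and end populations read by 100-nucleotide paired-end sequencing. Darwinian fitness relative to wild type followed from the change in each genotype's frequency. Genotypes needed ≥ 100 starting reads, and estimates < 0.5 were set to 0.5.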

**Q.** With GUUCCGUUGGCGCAAUGGUAACGCGUCUCCCUCCUAAGGAGAAGACUGCGGGUUCGAGACCCGUACGGAACG as the variant, how does the yeast fitness read?
**A.** 0.768

**Q.** With GUUCCGUUGGCGCAAUGGUAACGCGUCUCCCUCCUAAGGAGAAGACUGCGGGUUCGAGCCCCGUACGGAACG as the variant, how does the yeast fitness read?
**A.** 0.858

**Q.** Which yeast fitness does the source give for GUUCCGUUGGCGGAAUGGUAACGCGUCUCCCUCCUAAGGAGAAGACUGCGGGUUCGAGUCCCGUACGGAACG here?
**A.** 1.03

**Q.** For GUUCCGUUGGCGGUAAUGUAACGCGUCUCCCUCCUAAGGAGAAGACUGCGGGUUCGAGUCCCGUACGGAACG, which yeast fitness is on record?
**A.** ≤ 0.5

**Q.** Which yeast fitness does the source give for GUUCCGUUGGCGGAAUGGUACCGCGUCUCCCUCCUAAGGAGAAGAUUGCAGGUUCGAGUCCCGUACGGAACG here?
**A.** 0.582

**Q.** With GUUCCGUUGGCGGAAUGGUAUGGCGUCUCCCUCCAAAGGAGAAGACUGCGGGUUCGAGUCCCGUGCGGACCG as the variant, how does the yeast fitness read?
**A.** ≤ 0.5

**Q.** Which yeast fitness does the source give for GUUCCGUUGGCGGAAUGGUAACGCGUCUCCCUCCUAAGGCGAAGACUGGGGGAUCGAGUCCCGUACGGAACG here?
**A.** ≤ 0.5

**Q.** Which yeast fitness does the source give for GUUCCGUUGGCGGAAUGGUAACGCGUCUCCCUCCUAAGGGGAACACUGCGGGUUCGAGUCGCGUACGGAACG here?
**A.** ≤ 0.5

**Q.** With GUUCCGUUGGCGGAAUGGUAACGCGUCUCCCUCCUAAGGAGCAGACUGCGGGUUCGAGUCCCGUACGGAACG as the variant, how does the yeast fitness read?
**A.** 1

**Q.** With GUUCCGUUGGCGGAAUGGUAACGCGUCUCCCUCCUAAGGAGCAGACAGCGGGUUCGAGUCCCGUACCGAACG as the variant, how does the yeast fitness read?
**A.** ≤ 0.5

**Q.** With GUUCCGUUGGCGGAAUGGUAACGCGUCUCCCUCCUAAGGAGUAGACUGCGGGUUUGAGUCCGGUACGGACCG as the variant, how does the yeast fitness read?
**A.** 0.525

**Q.** Which yeast fitness does the source give for GUUCCGUUGGCGGAAUGGUAACGCGUCUCCCUCCUAAGGAGAAGACUGCGGGUUCGAGUCCCGUACGGUACG here?
**A.** 0.931

**Q.** With GUUCCGUUGGCGGAAUGGUAAUGCGUCUCCCUCCUAAGGAGAAGUCUGCGGGUUCGAGCCCCGUACGGAACG as the variant, how does the yeast fitness read?
**A.** 0.54

**Q.** Which yeast fitness does the source give for GUUCCGUUGGCGGAAUGGUAAUGCGUCUCACUCCUAAGGAGAAGACUGCGGGUUCGAGUCCCGUACGGAACG here?
**A.** 0.598

**Q.** For GUUCCGUUGGCGGAAUGGUAAUGCAUCUCCCUCCUAAGGAGAAGACUGCGGGUUCGAGUCCCGUACGGAACG, which yeast fitness is on record?
**A.** 1.01

**Q.** Which yeast fitness does the source give for GUUCCGUUGGCGGAAUGGUAAUGCGUCUCCCUCCUAAGGAGAAGACUGCGGGUUCGAGUCCCAUACGGAACG here?
**A.** 0.707

**Q.** Which yeast fitness does the source give for GUUCCGUUGGCGGAAUGGUAACGCGUAUCACUCCUAAGGAGAAGACUGCGGGUUCGAGUCCCCUACGGAACG here?
**A.** 0.537

**Q.** With GUUCCGUUGGCGGAAUGGUAACGCGUCUUCCUUCUAAGGAGAAGACUGCGGGUUCGAGUCCCAUACGGAACG as the variant, how does the yeast fitness read?
**A.** ≤ 0.5

**Q.** For GUUCCGUUGGCGGAAUGGUAACGCGUCUCUCUCCUAAGGAGAAGACUGCGGGUUAGAGUCCCGUACGGAACG, which yeast fitness is on record?
**A.** ≤ 0.5

**Q.** With GUUCCGUUGGCGGAAUGGUAACGCGUCUCCCUUCUAAGGACAAGACUGCGGGUUCGAGUCCCGUACGGAACG as the variant, how does the yeast fitness read?
**A.** 0.581

**Q.** Which yeast fitness does the source give for GUUCCGUUGGCGGAAUGGUAACGCGUCUCCCUCCUAAGGAGAAGAGUGCGGGUUCGAGUCCCGUACGGAACG here?
**A.** 1.12

**Q.** Which yeast fitness does the source give for GUUCCGUUGGCGGAAUGGUAACGCGUCUCCCUCCUAAGGAGAAGACUGGGGGUUCGAGUCCCGUACGGAACG here?
**A.** 0.823

**Q.** With GUUCCGUUGGCGGAAUGGUAACGCGUCUCCCUCCUAAGGAGAAGACUGCGGGUUAGAGUCCCGUACGGAACG as the variant, how does the yeast fitness read?
**A.** 0.502

**Q.** Which yeast fitness does the source give for GUUCCGUUGGCGGAAUGGUAACGCGUCUCCCUCCUAAGGAGAAGACUGCGGGUUCGAGUCACGUAAGGAACG here?
**A.** ≤ 0.5

**Q.** With GUUCCGUUGGCGGAAUGGUAACGCGUCUCCCUCCUAAGGAGAAGACUGCGGGUUCGAGUCACGUACAGAACG as the variant, how does the yeast fitness read?
**A.** ≤ 0.5

**Q.** For GUUCCGUUGGCGGAAUCGUAACGCGUCUCCUUCCUAAGGAGAAGACUGCGGGUUCGAGUCCCGUACGGAACG, which yeast fitness is on record?
**A.** ≤ 0.5

**Q.** With GUUCCGUUGGCGGAAUGAUUACGCGUCUCCGUCCUAAGGAGAAGACUGCGGGUUCGAGUCCCGUACGGAACG as the variant, how does the yeast fitness read?
**A.** 0.566

**Q.** With GUUCCGUUGGCGGAAUGCUAACGCGUCUCUCUGCUAAGGAGAAGACUGCGGGUUCGAGUCCCGUCCGGAGCG as the variant, how does the yeast fitness read?
**A.** ≤ 0.5

**Q.** With GUUCCGUUGGCGGAAUGGUAACGCCUCUCCCUCCUAAGGAGAAGACUGCGGGUUCGAGUCCCGUACGGAACG as the variant, how does the yeast fitness read?
**A.** 0.797

**Q.** With GUUCCGUUGGCGGAAUGGUAACGCGUCUCCCUCCUAAGGACAAGACUGCGGGUUCGAGUCCCGUACGGAACG as the variant, how does the yeast fitness read?
**A.** 0.782

**Q.** For GUUCCGUUGGCGGAAUGGUAACGCGUCUCCCUCCUAAGGACAAGACUGCGAGUUCGAGUCCCGUACGGAACG, which yeast fitness is on record?
**A.** 0.564

**Q.** With GUUCCGUUGGCGGAAUGGUAACGCGUCUCCCUCCUAAGGAUAAGACUGCGGGUUCGAGUCCCGUAGGGAACG as the variant, how does the yeast fitness read?
**A.** ≤ 0.5

**Q.** For GUUCCGUUGGCGGAAUGGUAACGCGUCUCCCUCCUAAGGAGAAGACUGCGGGUUCAAGUCCCGUACGGAACG, which yeast fitness is on record?
**A.** 1.06

**Q.** For GUUCCGUUGGCGGAACGGUAACGCGUCUCCCUCCUAAGGAGAAGACUGCGGGUUCGAGUCCCCUACGGAACG, which yeast fitness is on record?
**A.** ≤ 0.5

**Q.** For GUUCCGUUGGCGGAAGGGUAACGCGUCUCCGUCCUAAGGAGAAGACUGUGGGUUCGGGUCCCGUACGGAACG, which yeast fitness is on record?
**A.** ≤ 0.5

**Q.** With GUUCCGUUGGCGGAAUGGAAACGCGUGUCCCUCCUAAGGAGAAGACUGCGGGUUCGAGUCCCGUACGGAACG as the variant, how does the yeast fitness read?
**A.** 0.626

**Q.** For GUUCCGUUGGCGGAAUGGCAACGCGUCUCCCUCCUAAGGAGAAGACUGCGGGUUCGAGUCUCGUACGGAACG, which yeast fitness is on record?
**A.** ≤ 0.5

**Q.** With GUUCCGUUGGCGGAAUGGUAACGCGACUCCCUCCUAAGGAGAAGCCUGCGGGUUCGAGUCCCGUACGGCACG as the variant, how does the yeast fitness read?
**A.** 0.577
